EBV gp42 block: Epstein-Barr virus gp42 inhibitors, primary screen, biochemical, uHTS, fluorescence polarization | Glycoprotein 42 (Epstein-Barr virus (strain AG876)), Q1HVG2 | Fluorescence polarization binding assay, mP read-out | inhibition, % (tested at 21.74 µM) | actives 0.42% (n = 220,000); in the data active = inhibition above about 50%
14-3-3 Bad PPI: inhibitors of 14-3-3 zeta/Bad binding, primary screen, biochemical, TR-FRET, bovine 14-3-3 zeta; 14-3-3 protein zeta/delta (Bos taurus), P63103; TR-FRET 14-3-3zeta/Dy647-pBad peptide displacement, 1 h; inhibition, % at 21.7 µM; actives 0.71% (n = 220,000);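 active = inhibition above about 70%, limit read from the data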;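 note: 0% = full 14-3-3 plus peptide FRET controls and 100% = background without 14-3-3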
eIF4E-4G inh: eIF4E–eIF4G protein interaction inhibitors, primary screen, biochemical, uHTS, TR-FRET, eIF4GI fragment | inhibition, % at 21.7 µM | Eukaryotic translation initiation factor 4E (Mus musculus) + Eukaryotic translation … | actives 0.37% (n = 220,000) | AID 782, 2007 | TR-FRET eIF4E-eIF4GI(517-606) binding, 2 h;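 note: 0% = full FRET control wells and 100% = background wells lacking eIF4GI fragment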
RBBP9 inhibitor: human RBBP9 inhibitors, primary screen, biochemical, fluorescence polarization, FP-Rh probe, HTS; recombinant RBBP9; AID 1515, 2009; inhibition, % at 7.94 µM; Serine hydrolase RBBP9 (Homo sapiens), O75884; actives 0.2% (n = 220,000);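 active = inhibition above the campaign mean of all tested compounds plus 3 SD, cut at about 14% in these data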;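 note: plate controls were DMSO wells with RBBP9 for no effect and wells lacking RBBP9 protein for full effect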
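Test system – recombinant human RBBP9 · Input – RBBP9 2.5 µM in dispensing solution, pre-mixing · Medium – Tris buffer pH 8.0, NaCl, Pluronic · Schedule – preincubation 30 min plus labeling 45 min at 25 °C · Measured by – fluorescence polarization · Measure – % inhibition · Controls – DMSO and no-protein wells · Replicates – one well per compound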
WT yeast gro inh: growth inhibition of WT strain, primary screen, mitochondrial fusion inhibitor project, WT and mutant strains, chemical genetic | inhibition, % at 10 µM | mitochondrial fusion phenotypic screen | actives 2.1% (n = 190,000); in the data active = inhibition above about 58%; tested in S. cerevisiae
p47phox inh: p47phox/p22phox peptide binding inhibitors, primary screen, biochemical, uHTS, NADPH oxidase regulatory subunit. Neutrophil cytosol factor 1 (Homo sapiens), P14598. fluorescence polarization, 2 h. inhibition, % at 24.7 µM. actives 0.53% (n = 220,000). AID 1274, 2008;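 note: 0% = p47phox with labelled peptide and 100% = labelled peptide alone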
Active calls of the source: *; [ ] = dose if it differs, or a comment. Shown are actives, neighbours in structure and some others; about 3.7% of the full set was active somewhere.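 Rule for the calls, unless noted: active = inhibition above about 30% (limit read from the data); inactive = the rest.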

Results for O=C(Nc1ccccc1N1CCOCC1)c1cccc(F)c1 ?
EBV gp42 block: -21.2; 14-3-3 Bad PPI: -7.3; eIF4E-4G inh: 0.0; RBBP9 inhibitor: 2.6; WT yeast gro inh: 76.0*; p47phox inh: -7.0

How did Cc1ccc(Cl)cc1NC1=C/C(=N\S(=O)(=O)c2cccs2)c2ccccc2C1=O do in these assays?
EBV gp42 block: 2.0; 14-3-3 Bad PPI: 3.6; eIF4E-4G inh: -20.1; RBBP9 inhibitor: -6.4; WT yeast gro inh: 96.3*; p47phox inh: 84.1*

How did Cc1ccc2c(Cl)cc(Cl)c(OCC(=O)NC(=O)NCc3ccco3)c2n1 do in these assays?
EBV gp42 block: -24.1; 14-3-3 Bad PPI: -7.5; eIF4E-4G inh: -8.6; RBBP9 inhibitor: -6.4; WT yeast gro inh: 0.7; p47phox inh: -14.2

What do the screens show for `CCCCC(=O)NC(=S)Nc1cccc(Cl)c1N1CCCCC1`?
EBV gp42 block: -4.5; 14-3-3 Bad PPI: -8.8; eIF4E-4G inh: 18.6; RBBP9 inhibitor: 0.5; WT yeast gro inh: 10.1; p47phox inh: 1.6

How did CCc1c(C)nc(Nc2nc(C)c3ccc(OC)cc3n2)[nH]c1=O do in these assays?
EBV gp42 block: -21.6; 14-3-3 Bad PPI: -10.7; eIF4E-4G inh: -5.5; RBBP9 inhibitor: 0.8; WT yeast gro inh: 62.4*; p47phox inh: -18.8

How did O=c1c2ccccc2c(-c2ccccc2)nn1Cc1c(Cl)cccc1Cl do in these assays?
EBV gp42 block: 1.4; 14-3-3 Bad PPI: -2.0; eIF4E-4G inh: -6.2; RBBP9 inhibitor: 2.8; WT yeast gro inh: 61.4*; p47phox inh: -9.4

Results for CCOC(=O)c1c(NC(=O)c2cccs2)sc2c1CCCC2 ?
EBV gp42 block: -8.4; 14-3-3 Bad PPI: 3.8; eIF4E-4G inh: 0.6; RBBP9 inhibitor: -5.4; WT yeast gro inh: 15.6; p47phox inh: -11.3

What do the screens show for `COc1cc(CNC(C)(C)CO)cc(Br)c1OCc1ccc(Cl)cc1Cl`?
EBV gp42 block: -19.7; 14-3-3 Bad PPI: 11.6; eIF4E-4G inh: 18.3; RBBP9 inhibitor: -2.6; WT yeast gro inh: 93.8*; p47phox inh: -22.3

What do the screens show for `C=CCN(c1ccccc1Cl)S(=O)(=O)c1cc(C(=O)N2CCCC2)ccc1Cl`?
EBV gp42 block: -4.5; 14-3-3 Bad PPI: 5.1; eIF4E-4G inh: 4.0; RBBP9 inhibitor: -5.0; p47phox inh: 6.1

Results for CC(C)NCCOCCSc1ccc(Cl)cc1 ?
EBV gp42 block: -20.9; 14-3-3 Bad PPI: 82.6*; eIF4E-4G inh: 3.6; RBBP9 inhibitor: -0.3; WT yeast gro inh: 15.7; p47phox inh: -17.0

Results for c1ccc(N2OCC3Cn4c(nc5ccccc54)C32)cc1 (configuration not stated) ?
EBV gp42 block: -6.7; 14-3-3 Bad PPI: -1.5; eIF4E-4G inh: 0.9; p47phox inh: 17.9

Results for CCOC(=O)c1c(C)[nH]c(C)c1C(=O)CSc1nc2ccccc2n1CC ?
EBV gp42 block: 122.0*; 14-3-3 Bad PPI: -6.2; eIF4E-4G inh: -1.8; RBBP9 inhibitor: -14.8; WT yeast gro inh: 3.4; p47phox inh: -4.2

How did COc1ccc(OC)c(-c2cc(C(=O)N3CCN(c4ncccn4)CC3)c3ccccc3n2)c1 do in these assays?
EBV gp42 block: -2.8; 14-3-3 Bad PPI: 4.9; eIF4E-4G inh: 0.1; RBBP9 inhibitor: -6.6; WT yeast gro inh: 31.0; p47phox inh: 1.4

Results for CCc1nnc(NC(=O)c2ccc(S(=O)(=O)N(C)c3ccccc3)cc2)o1 ?
EBV gp42 block: -7.9; 14-3-3 Bad PPI: -5.2; eIF4E-4G inh: 1.6; RBBP9 inhibitor: 5.3; WT yeast gro inh: 18.1; p47phox inh: -4.8

Results for Cc1ccc2nc(NC(=O)c3ccc(-c4nc5ccccc5s4)s3)sc2c1 ?
EBV gp42 block: -83.3; 14-3-3 Bad PPI: 82.7*[fluorescence artefact?]; eIF4E-4G inh: 11.7; RBBP9 inhibitor: -2.1; WT yeast gro inh: 8.3; p47phox inh: 17.1

How did COC(=O)C1CCN(CC(=O)NC(=O)NC2CCCCC2)CC1 do in these assays?
EBV gp42 block: -8.6; 14-3-3 Bad PPI: -8.2; eIF4E-4G inh: -2.2; RBBP9 inhibitor: -4.9; WT yeast gro inh: 3.1; p47phox inh: -7.2

What do the screens show for `Cc1nc(-c2cccc(S(=O)(=O)N3CCC(C)CC3)c2)cs1`?
EBV gp42 block: -14.0; 14-3-3 Bad PPI: -0.9; eIF4E-4G inh: -1.2; RBBP9 inhibitor: -6.5; WT yeast gro inh: 3.6; p47phox inh: -9.2

How did O=C(Nc1ccncc1)Nc1ccc(F)cc1F do in these assays?
EBV gp42 block: 73.3*; 14-3-3 Bad PPI: -8.2; eIF4E-4G inh: 4.3; RBBP9 inhibitor: -0.5; WT yeast gro inh: 21.1; p47phox inh: -8.4

Results for Cn1c(-c2c(N)n(-c3ccccc3)c3nc4ccccc4nc23)nc2ccccc21 ?
EBV gp42 block: 25.0; 14-3-3 Bad PPI: -12.1; eIF4E-4G inh: 5.3; RBBP9 inhibitor: -6.5; WT yeast gro inh: 58.9*; p47phox inh: 4.9

What do the screens show for `CCOCCc1c(O)nc(SCC)[nH]c1=O`?
EBV gp42 block: -7.2; 14-3-3 Bad PPI: -0.5; eIF4E-4G inh: -0.3; RBBP9 inhibitor: -8.6; p47phox inh: -0.1

How did CC12CC3CC(C)(C1)CC(CN1CCOCC1)(C3)C2 do in these assays?
EBV gp42 block: -22.7; 14-3-3 Bad PPI: 6.8; eIF4E-4G inh: 9.2; RBBP9 inhibitor: -4.7; WT yeast gro inh: -14.9; p47phox inh: 38.9*

Results for COc1ccc(OCc2nc(N)nc(Nc3ccccc3)n2)cc1 ?
EBV gp42 block: 1.2; 14-3-3 Bad PPI: -2.8; eIF4E-4G inh: 5.7; RBBP9 inhibitor: -9.1; WT yeast gro inh: -9.2; p47phox inh: -7.7

What do the screens show for `c1ccc(-c2c(-c3ccccc3)n(Cc3ccco3)c3ncnc(NCCCn4ccnc4)c23)cc1`?
EBV gp42 block: 7.6; 14-3-3 Bad PPI: 13.9; eIF4E-4G inh: -8.3; RBBP9 inhibitor: -3.8; WT yeast gro inh: 73.0*; p47phox inh: -3.1

How did CC(C)C(c1nnnn1C(C)(C)C)N1CCOCC1 (configuration not stated) do in these assays?
EBV gp42 block: 7.5; 14-3-3 Bad PPI: 71.0*; eIF4E-4G inh: 3.3; RBBP9 inhibitor: -5.5; WT yeast gro inh: -0.8; p47phox inh: -15.7

Results for Cc1onc(-c2ccccc2Cl)c1C(=O)Nc1nnc(-c2cccc([N+](=O)[O-])c2)s1 ?
EBV gp42 block: 0.6; 14-3-3 Bad PPI: -7.3; eIF4E-4G inh: -3.0; RBBP9 inhibitor: -12.2; WT yeast gro inh: 63.9*; p47phox inh: -0.2

How did CCOC(=O)N1CCN(C(=O)CSc2ccc3nnc(CCNC(=O)c4ccccc4)n3n2)CC1 do in these assays?
EBV gp42 block: 0.6; 14-3-3 Bad PPI: -1.5; eIF4E-4G inh: -0.5; RBBP9 inhibitor: -7.9; WT yeast gro inh: -7.5; p47phox inh: -0.1

Screening results from PubChem.
